Published values gathered from unrelated publications.
MET M1250T: Hepatocyte growth factor receptor (MET, Homo sapiens, UniProt P08581, M1250T)
MET: Hepatocyte growth factor receptor (MET, Homo sapiens, UniProt P08581)
MET Y1235D: Hepatocyte growth factor receptor (MET, Homo sapiens, UniProt P08581, Y1235D)
MET D1228H: Hepatocyte growth factor receptor (MET, Homo sapiens, UniProt P08581, D1228H)

CN(CCCC(F)(F)F)c1nccc(-c2cnn3ncccc23)n1 — remaining binding (MET M1250T; binding; 1 µM): 100%
Cc1cc(NC(=O)c2cccc3cc(-c4cccc5[nH]nc(N)c45)ccc23)ccc1F — activity vs control (MET; enzyme activity; inhibitor; 0.1 µM): 104%
CN(c1nccc(-c2cnn3ncccc23)n1)C1CC1 — remaining binding (MET Y1235D; binding; 1 µM): 100%
Cc1c(NC(=O)c2cc(C(N)=O)nc3cc(F)ccc23)c(C(F)(F)F)nn1Cc1ccc(C(C)(C)C)cc1 — remaining binding (MET Y1235D; cell-free assay; competition with immobilised ligand; 1 µM): 84%
Cc1ccc(NC(=O)c2ccc(C)c(C(F)(F)F)c2)cc1C#Cc1nn(C2CCC(O)CC2)c2ncnc(N)c12 (stereo not shown) — remaining signal (MET D1228H; cell-free assay; 10 µM): 124%
CN1CCN(c2cnc3c(C4CCN(C(=O)c5ccc(OC(F)(F)F)cc5N)CC4)ncnc3c2)CC1 — remaining binding (MET M1250T; cell-free assay; competition with immobilised ligand; 1 µM): 100%
C[C@@H]1CCN(c2nccc(-c3cnn4ncccc34)n2)C1 — remaining binding (MET; binding; 1 µM): 84%
O=C(Nc1cnn(-c2csc(C(=O)NC3COC3)c2)c1)Nc1c(F)cccc1Cl — remaining activity (MET; enzyme activity; inhibitor; 5 µM): 86.1%
CCN(CC)CCNC(=O)c1c(C)[nH]c(/C=C2\C(=O)Nc3ccc(F)cc32)c1C — remaining signal (MET; cell-free assay; 0.5 µM): 91%
Nc1cnc(N2CCc3cc(S(=O)(=O)Nc4c(F)cc(Cl)cc4F)cc(N4CCCC4=O)c32)nc1 — remaining binding (MET Y1235D; cell-free assay; competition with immobilised ligand; 1 µM): 69%
Nc1ncnc2occ(-c3ccc(NC(=O)Nc4cc(C(F)(F)F)ccc4F)cc3)c12 — remaining signal (MET M1250T; cell-free assay; 20 µM): 4.1%
COc1cc(Cl)c(C(=O)N[C@@H](CN[C@H]2CC[C@@H](N)CC2)Cc2ccc(C#N)cc2)cc1-c1ccc(CN[C@H](C)c2ccc(C)cc2)o1 — remaining activity (MET; enzyme activity; inhibitor; 1 µM): 63%
CC(C)(O)[C@H]1CC[C@H](Nc2ccc3ncc(-c4cccc(C(F)(F)F)c4)n3n2)CC1 — remaining activity (MET; enzyme activity; inhibitor; 1 µM): 99.8%
COc1cc2ncnc(Nc3ccc(F)c(Cl)c3)c2cc1OCCCN1CCOCC1 — remaining signal (MET; cell-free assay; 0.5 µM): 92.4%
Cc1cnc(NC2CCOCC2)nc1-n1cnc(C(=O)NC(CN)c2cc(F)cc(Cl)c2)c1 (stereo not shown) — remaining activity (MET; enzyme activity; inhibitor; radiometric; 1 µM): 101%
CN(C)C1CCN(CC#Cc2nn(C3CCCC3)c3nc(NCc4ccccc4)ncc23)C1 (stereo not shown) — inhibition (MET; enzyme activity; inhibitor; FRET; 1 µM): 28%
CC(C)(C)c1nc(-c2cccc(NS(=O)(=O)c3c(F)cccc3F)c2F)c(-c2ccnc(N)n2)s1 — remaining activity (MET; enzyme activity; inhibitor; radiometric; 1 µM): 89%
CC/C(=N\NC(=O)NCc1cccc(O)c1)c1ccc(O)c(C)c1O — inhibition (MET D1228H; enzyme activity; inhibitor; 0.1 µM): -2.8%
CC1=C(C#N)[C@@H](c2ccc3[nH]nc(C)c3c2)C(C#N)=C(c2ccc(Cl)cc2)N1 — remaining binding (MET Y1235D; cell-free assay; competition with immobilised ligand; 1 µM): 52.6%
N[C@H]1CCN(c2nccc(-c3cnn4ncccc34)n2)C1 — remaining binding (MET Y1235D; binding; 1 µM): 100%
O=C1NC(=O)c2cc(Nc3ccc(F)cc3)c(Nc3ccc(F)cc3)cc21 — remaining signal (MET; cell-free assay; 0.5 µM): 96.7%
O=C(O)[C@H]1[C@H](Cn2nnc3ccccc3c2=O)CC[C@@H]1C(=O)c1ccc(OCCC2CCOCC2)cc1 — remaining binding (MET Y1235D; cell-free assay; competition with immobilised ligand; 1 µM): 100%
CNC(=O)c1cc2c(Oc3ccc(NC(=O)C4(C(=O)Nc5ccc(F)cc5)CC4)cc3)ccnc2cc1OC — inhibition (Hepatocyte growth factor receptor (MET, Homo sapiens, UniProt P08581, D1228N); enzyme activity; inhibitor; radiometric; 1 µM): 100%
CN(C)c1ncc(F)c(-c2cnn3ncccc23)n1 — remaining binding (MET Y1235D; binding; 1 µM): 100%
Cc1ccc(C(=O)Nc2ccc(CN3CCN(C)CC3)c(C(F)(F)F)c2)cc1C#Cc1cnc2cccnn12 — remaining signal (MET M1250T; cell-free assay; 23.5 nM): 86%
CC(C)CC(=O)N1CCc2nc(-c3ccc(Br)cc3)nc(N(C)Cc3ccccc3)c2C1 — remaining binding (MET Y1235D; cell-free assay; competition with immobilised ligand; 0.1 µM): 100%
O=C(Nc1cnn(-c2csc(C(=O)NC3COC3)c2)c1)Nc1ccccc1Cl — remaining activity (MET; enzyme activity; inhibitor; 5 µM): 102%
O=C(N[C@H]1CCCCC/C=C\C2C[C@@]2(C(=O)O)NC(=O)[C@@H]2C[C@@H](Oc3ccncc3)CN2C1=O)OC1CCCC1 (stereo partly shown) — remaining binding (MET M1250T; cell-free assay; competition with immobilised ligand; 1 µM): 92%
O=C(Nc1ccc(Cl)cc1)c1ccccc1NCc1ccncc1 — remaining signal (MET; cell-free assay; 0.5 µM): 92.2%
c1cnn2ncc(-c3ccnc(N4CCC45COC5)n3)c2c1 — remaining binding (MET Y1235D; binding; 1 µM): 80%
CCCOc1ccc([C@@H]2[C@@H](C(=O)O)[C@H](c3ccc4c(c3)OCO4)CN2CC(=O)Nc2c(CC)cccc2CC)cc1 — remaining binding (MET M1250T; cell-free assay; competition with immobilised ligand; 1 µM): 81%
